ChEMBL document CHEMBL4699492, “Discovery of Novel Pyrazolo[3,4-b] Pyridine Derivatives with Dual Activities of Vascular Remodeling Inhibition and Vasodilation for the Treatment of Pulmonary Arterial Hypertension” (J Med Chem, 2020)
Converted amounts (≈) assume the structure as drawn. The source made the active and inactive calls. The rule behind the calls is not given here.

Assays:
[1] = system: Rattus norvegicus; assay: Inhibition of vascular remodeling activity in Sprague-Dawley rat model of hypoxia-induced pulmonary artery hypertension assessed as right ventricular systolic pressure at 10 mg/kg, po administered daily for 2 weeks by catheter method (reference value: 26.2 mmHg); format: functional
[2] = Half life in Sprague-Dawley rat liver microsomes at 1.5 uM preincubated for 5 mins followed by NADPH addition and measured up to 45 mins by LC-MS/MS analysis; format: ADME, Microsome; details: time <=50 min
In short: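 Liver microsomes (0.75 mg/mL), human or SD rat, in 0.1 M potassium phosphate pH 7.4 with 3.0 mM MgCl2 and 1.5 µM compound, run in duplicate. After 5 min preincubation at 37 °C, reaction started with 3 mM NADPH. Quenched at 0, 5, 15, 30 and 45 min with ice-cold acetonitrile containing internal standard. Ketanserin served as positive control and a no-NADPH buffer incubation as negative control. LC-MS/MS read-out.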

[3] = target: AMP-activated protein kinase, AMPK (Homo sapiens) (UniProt P54646+O43741+P54619+Q9UGJ0+Q9Y478+Q13131+Q9UGI9); assay: Inhibition of AMPK in TGFbeta-induced HLF1 cells assessed as reduction in cell migration measured after 24 hrs by wound healing assay; format: cell-based; details: dose microM 5-10, time 24.0 hrs
In short: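 Wound-healing assay. 5 × 10^4 cells were seeded per well and grown 24 h to near confluence. The monolayer was scratched with a pipette tip and washed with PBS. Cells were then kept in 1% FBS medium with TGF-β (10 ng/mL) or under hypoxia (1% O2, 5% CO2, 94% N2), alone or with compound. Migration ran 24 h at 37 °C, imaged at 0 and 24 h. Mean ± SD from three independent experiments.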

[4] = Solubility of compound in water at pH 7.3; format: physicochemical; details: buffer
[5] = Effect on total AMPK level in lungs of Sprague-Dawley rat model of hypoxia-induced pulmonary artery hypertension at 10 mg/kg, po administered daily for 2 weeks by Western blot analysis; format: ADME, organism-based; details: in vivo, 336 h
In short: (§1)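 Hypoxic PAH model in male SD rats (160-200 g) kept at 10% O2 for 4 weeks. Oral dosing at 10 mg/kg daily for 14 days, suspended in 0.5% CMC-Na; control and hypoxia groups received vehicle only. Lungs homogenized in RIPA with protease and phosphatase inhibitors. 30 µg protein run on 10% SDS-PAGE, then PVDF blotting, with β-actin as loading reference. Three independent runs.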

[6] = target: cGMP-specific 3',5'-cyclic phosphodiesterase (Homo sapiens) (UniProt O76074); assay: Inhibition of PDE5A1 catalytic domain (535 to 860 residues) (unknown origin) expressed in Escherichia coli BL21 (DE3) at 100 nM using [3H]cGMP as substrate after 15 mins by liquid scintillation counting method relative to control
In short: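 PDE reaction in 50 mM Tris-HCl pH 8.0 with 4 mM MnCl2 or 10 mM MgCl2 and 1 mM DTT, using 3H-cGMP substrate. Run 15 min at room temperature, stopped with 0.2 M ZnSO4, and product precipitated with 0.2 M Ba(OH)2. Radioactivity of the supernatant counted by liquid scintillation. Inhibition rate calculated, with sildenafil as reference.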

[7] = system: Aorta; assay: Vasodilating activity in Sprague-Dawley rat aortic rings assessed as reduction in phenylephrine-induced contractions at 1 uM relative to control; format: functional
In short: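 Thoracic aorta from male SD rats (250-280 g) anesthetized with chloral hydrate, cut into 4 mm rings. Rings held in Krebs-Henseleit at 37 °C gassed with 95% O2/5% CO2, under 2 g resting tension, equilibrated 60 min, and precontracted with 10^-7 M phenylephrine. Cumulative concentrations of 3×10^-9 to 10^-6 M (final) applied. Percent relaxation of the initial contraction taken at 1 µM, and EC50 derived.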

[8] = Protein binding in human plasma; format: ADME, cell-free; details: read-out: PPB (converted)
[9] = system: Rattus norvegicus; assay: Inhibition of vascular remodeling activity in Sprague-Dawley rat model of hypoxia-induced pulmonary artery hypertension assessed as decrease in ratio of RV/tibial length at 10 mg/kg, po administered daily for 2 weeks; format: functional, organism-based
[10] = system: Rattus norvegicus; assay: In vivo inhibition of AMPK in Sprague-Dawley rat model of hypoxia-induced pulmonary artery hypertension assessed as reduction in AMPK phosphorylation in lungs at 10 mg/kg, po administered daily for 2 weeks by Western blot analysis; format: functional, organism-based; in short: as §1
[11] = system: Pulmonary Artery Smooth Muscle Cells; assay: Stimulation of sGC in HPASMC assessed as increase in intracellular cGMP level measured after 1 hr in absence of PDE5 inhibitor IBMX and presence of sGC inhibitor ODQ by cGMP-d2/europium cryptate reagent based HTRF assay; format: tissue-based; details: Homo sapiens, filed as activator
In short: (§2)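 HPASMCs were suspended at 100,000 cells/mL in PBS with 0.2% BSA, with or without 10 µM ODQ. Compounds were added as a 6-point, 10-fold dilution series; the top 2× stock was 200 µM. Incubation was 1 h at room temperature, in triplicate. cGMP-d2 in lysis buffer and europium cryptate were then added for 1 h before HTRF reading. Three independent experiments.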

[12] = Antiproliferative activity against HPASMC assessed as reduction in TGFbeta-induced cell proliferation measured after 48 hrs by CCK8 assay; format: functional, tissue-based; details: Homo sapiens, Pulmonary Artery Smooth Muscle Cells
In short: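 HPASMCs grown in high-glucose D-MEM with 20% FBS and HLF1 in D-MEM/F-12 (1:1) with 10% FBS. Cells stimulated with TGF-β (10 ng/mL) at 37 °C, 5% CO2, then exposed to a concentration range for 48 h. CCK-8 added for 4 h and absorbance read at 490 nm. IC50 derived from the curves.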

[13] = system: Rattus norvegicus; assay: Inhibition of vascular remodeling activity in Sprague-Dawley rat model of hypoxia-induced pulmonary artery hypertension assessed as reduction in alpha-SMA expression in lungs at 10 mg/kg, po administered daily for 2 weeks by Western blot analysis; format: functional, organism-based
In short: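 Lungs came from hypoxic SD rats (10% O2, 4 weeks) dosed orally at 10 mg/kg daily for 14 days. Tissue was homogenised in RIPA buffer with protease and phosphatase inhibitors. 30 µg of protein was run on 10% SDS-PAGE and transferred to PVDF. Blots were probed overnight at 4 °C with anti-α-SMA (1:1000) and anti-β-actin (1:2000) and detected by fluorescence.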

[14] = system: Rattus norvegicus; assay: Inhibition of vascular remodeling activity in Sprague-Dawley rat model of hypoxia-induced pulmonary artery hypertension assessed as reduction in TGFbeta expression in lungs at 10 mg/kg, po administered daily for 2 weeks by Western blot analysis; format: functional, organism-based; in short: as §1
[15] = system: Pulmonary Artery Smooth Muscle Cells; assay: Stimulation of sGC in HPASMC assessed as increase in intracellular cGMP level at 100 uM measured after 1 hr in presence of PDE5 inhibitor IBMX by cGMP-d2/europium cryptate reagent based HTRF assay relative to control; format: tissue-based; details: Homo sapiens, filed as activator; in short: as §2
[16] = Effect on total Smad2/3 level in lungs of Sprague-Dawley rat model of hypoxia-induced pulmonary artery hypertension at 10 mg/kg, po administered daily for 2 weeks by Western blot analysis; format: ADME, organism-based; details: in vivo, 336 h; in short: as §1
[17] = Effect on total ACC level in lungs of Sprague-Dawley rat model of hypoxia-induced pulmonary artery hypertension at 10 mg/kg, po administered daily for 2 weeks by Western blot analysis; format: ADME, organism-based; details: in vivo, 336 h; in short: as §1

## Cc1ccccc1COc1nc2c(cc1-c1nc(N)cc(N)n1)c(C)nn2-c1ccccc1
[1]
  Activity: 22 mmHg
[2]
  half-life at 1.5 µM: 10 min
[3]
  inhibition: Dose-dependent effect
[4]
  solubility: 0.034 µg/mL (≈ 0.0777 µM)
[5]
  Activity: Non-Toxic
[6]
  inhibition: 4.3%
[7]
  Emax at 1 µM: 63.2%
[8]
  fraction unbound: 0.002
[9]
  inhibition: Active
[10]
  inhibition: Active
[11]
  Activity: Active
[12]
  IC50: 17 µM
[13]
  inhibition: Active
[14]
  inhibition: Active
[15]
  Activity: 40%
[16]
  Activity: Non-Toxic
[17]
  Activity: Non-Toxic
